From ChEMBL document CHEMBL4819008, “Design, synthesis, and evaluation of "dual-site"-binding diarylpyrimidines targeting both NNIBP and the NNRTI adjacent site of the HIV-1 reverse transcriptase” (Eur J Med Chem, 2021)

Tests used:
[1] = Cytotoxicity against human TZM-bl cells assessed as reduction in cell viability measured after 1 day by CytoTox-Glo assay; format: cell-based
Outline: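 TZM-bl cells were cultured 1 day with various compound concentrations, in parallel with the antiviral assay, top concentration 100 ng/mL. Viable cells were measured by CytoTox-Glo. CC50 is the concentration causing a 50% reduction in cell viability.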

[2] = tested on: Human immunodeficiency virus 1; assay: Antiviral activity against HIV-1 harboring reverse transcriptase E138K mutant infected in human MT4 cells assessed as inhibition of virus induced cytopathic effect measured after 5 days by MTT assay; format: functional, organism-based; settings: Human immunodeficiency virus 1, MT4, 120 h
Outline: (§1)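 MT-4 cells, exponentially growing, resuspended at 6 × 10^5 cells/mL and infected with the mutant HIV-1 stock at 100–300 CCID50. Compounds were added as 5-fold serial dilutions, in triplicate wells, alongside mock-infected wells. After 5 days, viability was read by MTT reduction at 540 and 690 nm using the median OD of three wells. EC50 is the concentration giving 50% protection from viral cytopathogenicity.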

[3] = Cytotoxicity against human MT4 cells assessed as reduction in cell viability measured after 5 days by MTT assay; format: cell-based; settings: time 5 day
Outline: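 Mock-infected MT-4 cells (6 × 10^5 cells/mL) were run in parallel with the infected wells, under serial 5-fold compound dilutions in triplicate. MTT viability was read after 5 days and the median OD of three wells used. CC50 is the concentration that reduced OD540 of the mock-infected cells by 50%.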

[4] = tested on: Human immunodeficiency virus 1; assay: Antiviral activity against HIV-1 harboring reverse transcriptase RES056 mutant infected in human MT4 cells assessed as inhibition of virus induced cytopathic effect measured after 5 days by MTT assay; format: functional, organism-based; settings: Human immunodeficiency virus 1, MT4, 120 h; outline: as §1
[5] = tested on: Human immunodeficiency virus 1; assay: Antiviral activity against HIV-1 harboring reverse transcriptase F227L/V106A mutant infected in human MT4 cells assessed as inhibition of virus induced cytopathic effect measured after 5 days by MTT assay; format: functional, organism-based; settings: Human immunodeficiency virus 1, MT4, 120 h; outline: as §1
[6] = Antiviral activity against HIV-2 ROD infected in human MT4 cells assessed as protection against virus-induced cytopathic effect measured after 5 days by MTT assay; settings: Human immunodeficiency virus 2, ISOLATE ROD, MT4, 120 h
[7] = tested on: Human immunodeficiency virus 1; assay: Antiviral activity against HIV-1 harboring reverse transcriptase K103N mutant infected in human MT4 cells assessed as inhibition of virus induced cytopathic effect measured after 5 days by MTT assay; format: functional, organism-based; settings: Human immunodeficiency virus 1, MT4, 120 h; outline: as §1
[8] = tested on: Human immunodeficiency virus 1; assay: Potency index, ratio of nevirapine EC50 to test compound EC50 for antiviral activity against wild type HIV-1 3B infected in human MT4 cells assessed as inhibition of virus-induced cytopathic effect measured after 5 days by MTT assay; format: functional; settings: time 5 day
[9] = tested on: Human immunodeficiency virus 1; assay: Antiviral activity against HIV-1 harboring reverse transcriptase Y181C mutant infected in human MT4 cells assessed as inhibition of virus induced cytopathic effect measured after 5 days by MTT assay; format: functional, organism-based; settings: Human immunodeficiency virus 1, MT4, 120 h; outline: as §1
[10] = tested on: Human immunodeficiency virus 1; assay: Antiviral activity against wild type HIV1 NL4-3 infected in human TZM-bl cells assessed as reduction in viral infection measured after 1 day by luciferase reporter gene assay based luminiscence assay; format: functional, organism-based; settings: Human immunodeficiency virus 1, NL4-3, TZM-bl, 24 h
Outline: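 TZM-bl cells got a single-round infection with 800 TCID50 of NL4-3 at various compound concentrations, top concentration 100 ng/mL. Luminescence was read 1 day post-infection. EC50 is the concentration giving a 50% decrease in luciferase RLU versus control wells, determined in at least triplicate.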

[11] = target: Human immunodeficiency virus type 1 reverse transcriptase (Human immunodeficiency virus 1, UniProt Q72547); assay: (§2) Inhibition of HIV-1 reverse transcriptase assessed as reduction in biotin-dUTP incorporation into cDNA incubated for 1 hr with DIG-dUTP, biotin-dUTP and dTTP followed by transferring onto streptavidin-coated plate and measured after 1 hr by ELISA
Outline: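 Recombinant WT HIV-1 RT was tested with a Roche colorimetric kit. Enzyme, reconstituted template, DIG-dUTP, biotin-dUTP and dTTP were incubated 1 h at 37 °C in incubation buffer with or without inhibitor. The mix was then held 1 h at 37 °C on a streptavidin-coated plate, then anti-DIG-POD 1 h at 37 °C, then ABTS at 25 °C, and read at OD405.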

[12] = tested on: Human immunodeficiency virus 1; assay: Potency index, ratio of EFV EC50 to test compound EC50 for antiviral activity against HIV-1 harboring reverse transcriptase Y188L mutant infected in human MT4 cells assessed as inhibition of virus induced cytopathic effect measured after 5 days by MTT assay; format: functional; settings: time 5 day
[13] = tested on: Human immunodeficiency virus 1; assay: Antiviral activity against HIV-1 harboring reverse transcriptase Y188L mutant infected in human MT4 cells assessed as inhibition of virus induced cytopathic effect measured after 5 days by MTT assay; format: functional, organism-based; settings: Human immunodeficiency virus 1, MT4, 120 h; outline: as §1
[14] = Selectivity index, ratio of CC50 for human MT4 cells to EC50 for wild type HIV-1 3B infected in human MT4 cells; format: toxicity, cell-based; settings: read-out: Ratio CC50/EC50
[15] = tested on: Human immunodeficiency virus 1; assay: Antiviral activity against HIV-1 harboring reverse transcriptase L100I mutant infected in human MT4 cells assessed as inhibition of virus induced cytopathic effect measured after 5 days by MTT assay; format: functional, organism-based; settings: Human immunodeficiency virus 1, MT4, 120 h; outline: as §1
[16] = tested on: Human immunodeficiency virus 1; assay: Potency index, ratio of AZT EC50 to test compound EC50 for antiviral activity against wild type HIV-1 3B infected in human MT4 cells assessed as inhibition of virus-induced cytopathic effect measured after 5 days by MTT assay; format: functional; settings: time 5 day
[17] = tested on: Human immunodeficiency virus 1; assay: Antiviral activity against wild type HIV-1 3B infected in human MT4 cells assessed as inhibition of virus-induced cytopathic effect measured after 5 days by MTT assay; format: functional, organism-based; settings: Human immunodeficiency virus 1, 3B, MT4, 120 h
Outline: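 MT-4 cells at 6 × 10^5 cells/mL were infected with virus stock at 100–300 CCID50 in the presence of serial 5-fold compound dilutions, in triplicate wells. Viability was read by MTT reduction 5 days after infection, with absorbance at 540 and 690 nm and the median OD of three wells used. EC50 is the concentration giving 50% protection from viral cytopathicity.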

[18] = target: Human immunodeficiency virus type 1 reverse transcriptase (Human immunodeficiency virus 1) (UniProt Q72547); assay: as §2, with “Potency index, ratio of ETV IC50 to test compound IC50 for Inhibition” for “Inhibition”; settings: time 2.0 hrs
[19] = Selectivity index, ratio of CC50 for human TZM-bl cells to EC50 for wild type HIV1 NL4-3 infected in human TZM-bl cells; format: toxicity, cell-based; settings: read-out: Ratio CC50/EC50
Outline: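 Selectivity index is CC50/EC50, with both values from the TZM-bl assays: NL4-3 single-round luciferase infection and CytoTox-Glo viability, each over 1 day.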

C#CCNC(=O)/C=C/c1cnc(Nc2ccc(C#N)cc2)nc1Oc1c(C)cc(C#N)cc1C
CC50 at 24 h [1]: > 222 nM
EC50 [2]: 10.6 nM
CC50 at 120 h [3]: 141000 nM
EC50 [4]: 1290 nM
EC50 [5]: 402 nM
EC50 [6]: > 141000 nM
EC50 [7]: 10.4 nM
Ratio EC50 [8]: 16.2
EC50 [9]: 61.8 nM
EC50 [10]: 2.45 nM
IC50 [11]: 59 nM
Ratio EC50 [12]: 2.3
EC50 [13]: 64.5 nM
selectivity ratio [14]: 26900
EC50 [15]: 113 nM
Ratio EC50 [16]: 3.5
EC50 [17]: 5.2 nM
Ratio IC50 [18]: 6
selectivity ratio [19]: > 91

COCCNC(=O)/C=C/c1cnc(Nc2ccc(C#N)cc2)nc1Oc1c(C)cc(C#N)cc1C
CC50 at 24 h [1]: > 213 nM
EC50 [2]: 16.5 nM
CC50 at 120 h [3]: > 267000 nM
EC50 [4]: 1490 nM
EC50 [5]: 343 nM
EC50 [6]: > 267000 nM
EC50 [7]: 13.7 nM
EC50 [9]: 98 nM
EC50 [10]: 4.48 nM
Ratio EC50 [12]: 1.6
EC50 [13]: 90.6 nM
selectivity ratio [14]: > 34300
EC50 [15]: 166 nM
EC50 [17]: 7.8 nM
selectivity ratio [19]: > 48
